Test results taken from PubChem BioAssay AID623885 (Vanderbilt Specialized Chemistry Center, 2012).
Where “and” joins values, the source holds several entries; their conditions need not be identical. Identical values can stand only once. Calls of active or inactive are those of the source.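 The calls were made as follows: active = mean half-maximal effective concentration under 30 µM; inactive = the rest.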

The compounds below were run against Metabotropic glutamate receptor 3 (Rattus norvegicus) (UniProt P31422) (assay: rat mGlu3 negative modulators or antagonists, dose response, thallium flux, HEK/GIRK cells (AID 623885)). Conditions: HEK293 GIRK rat mGlu3, thallium flux fluorescence.
Sequence of Metabotropic glutamate receptor 3 (Rattus norvegicus) (P31422 whole entry, looked up): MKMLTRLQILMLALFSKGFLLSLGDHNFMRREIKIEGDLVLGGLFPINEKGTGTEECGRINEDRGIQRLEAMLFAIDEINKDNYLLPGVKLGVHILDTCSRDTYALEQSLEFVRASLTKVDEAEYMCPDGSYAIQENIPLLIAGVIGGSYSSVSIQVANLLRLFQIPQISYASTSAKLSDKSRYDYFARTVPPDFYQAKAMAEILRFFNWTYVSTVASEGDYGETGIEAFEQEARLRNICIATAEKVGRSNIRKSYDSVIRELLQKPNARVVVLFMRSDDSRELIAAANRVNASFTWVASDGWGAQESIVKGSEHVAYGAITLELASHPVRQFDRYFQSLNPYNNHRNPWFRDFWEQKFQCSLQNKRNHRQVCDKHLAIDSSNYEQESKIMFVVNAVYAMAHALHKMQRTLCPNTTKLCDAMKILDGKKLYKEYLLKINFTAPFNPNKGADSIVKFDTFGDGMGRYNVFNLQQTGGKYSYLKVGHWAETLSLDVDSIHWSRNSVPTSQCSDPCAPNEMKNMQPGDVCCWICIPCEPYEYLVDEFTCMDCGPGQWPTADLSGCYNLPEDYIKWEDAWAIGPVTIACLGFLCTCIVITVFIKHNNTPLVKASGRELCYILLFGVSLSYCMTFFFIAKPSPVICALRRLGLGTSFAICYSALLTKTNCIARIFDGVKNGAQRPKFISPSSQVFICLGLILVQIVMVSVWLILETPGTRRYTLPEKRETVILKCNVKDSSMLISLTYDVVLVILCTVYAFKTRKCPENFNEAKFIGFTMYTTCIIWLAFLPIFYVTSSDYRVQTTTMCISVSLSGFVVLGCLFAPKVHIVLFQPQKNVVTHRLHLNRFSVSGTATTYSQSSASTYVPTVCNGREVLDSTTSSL
Procedure, shortened: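 Material: HEK cells stably co-expressing GIRK channels, M4 muscarinic receptor, rat mGlu3. Probe or stimulus: thallium-containing buffer with or without agonist. Timing: dye loading 1 h room temperature, compounds ~2.5 min. Signal: thallium influx through GIRK, FluoZin-2 AM fluorescence. Read-out: baseline-normalized fluorescence slope 5–15 s post thallium/agonist, four-parameter logistic fit.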

Compound | IC50
COc1ccc(C#Cc2ccc(C(=O)N3CCC[C@@H](CO)C3)cc2)cc1 | 1.48 µM
COc1ccc(C#Cc2ccc(C(=O)N3CCC[C@H](CO)C3)cc2)cc1 | 3.46 µM
COc1ccc(C#Cc2ccc(C(=O)N3CCCC(CO)C3)cc2)cc1 (configuration not stated) | 2.46 µM

Same assay, conditions: HEK293 GIRK rat mGlu3, thallium flux fluorescence; at 30 µM (top of the series)

Compound | percent of glutamate max response
O=C(c1ccc(C#CCc2ccccc2)cc1)N1CCC(O)CC1 | 42.2
COc1ccc(C#Cc2ccc(C(=O)N3CCC(OC)CC3)cc2)cc1 | inactive
O=C(c1ccc(C#CC2=CCCCC2)cc1)N1CCC(O)CC1 | 46.1
CCN1CCC[C@H]1CNC(=O)c1ccc(C#Cc2ccc(OC)cc2)cc1 | 5.77
COc1ccc(C#Cc2ccc(C(=O)N3CCC[C@@H](CO)C3)cc2)cc1 | -0.47
O=C(c1ccc(C#Cc2ccccn2)cc1)N1CCC(O)CC1 | inactive
O=C(c1ccc(C#CCOc2ccccc2)cc1)N1CCC(O)CC1 | 37.7
COc1ccc(C#Cc2ccc(C(=O)NCCC(C)(C)C)cc2)cc1 | inactive
CC(C)(O)C#Cc1ccc(C(=O)N2CCC(O)CC2)cc1 | inactive
COc1ccc(C#Cc2ccc(C(=O)N3CCC(C#N)(c4ccccc4)CC3)cc2)cc1 | inactive
COc1ccc(C#Cc2ccc(C(=O)N3CCCC3)cc2)cc1 | 35.3
O=Cc1ccccc1C#Cc1ccc(C(=O)N2CCC(O)CC2)cc1 | 43.7
COc1ccc(C#Cc2ccc(C(=O)NCCCO)cc2)cc1 | inactive
CCCCN(CCO)C(=O)c1ccc(C#Cc2ccc(OC)cc2)cc1 | 8.56
COc1ccc(C#Cc2ccc(C(=O)N[C@H](C)C(C)C)cc2)cc1 | inactive
O=C(c1ccc(I)cc1)N1CCC(O)CC1 | inactive
COc1ccc(C#Cc2ccc(C(=O)N3CCC[C@@H](C(=O)O)C3)cc2)cc1 | 19.5
CC(C)(C)OC(=O)N1CCC(NC(=O)CN2CCc3cc(C#Cc4ccccc4)ccc3C2=O)CC1 | 33.8
O=C(c1ccc(C#CC2(O)CCCCC2)cc1)N1CCC(O)CC1 | inactive
CC(O)CC#Cc1ccc(C(=O)N2CCC(O)CC2)cc1 (configuration not stated) | inactive
COc1ccc(C#Cc2ccc(C(=O)Nc3ccc(F)cn3)cc2)cc1 | 63.9
COc1ccc(C#Cc2ccc(C(=O)NC3CCC(C)CC3)cc2)cc1 (configuration not stated) | inactive
O=C(c1ccc(C#CC2(O)CCCC2)cc1)N1CCC(O)CC1 | inactive
O=C(c1ccc(C#CCC2CCCCC2)cc1)N1CCC(O)CC1 | 4.33

Compound | percent of glutamate max response
COc1ccc(C#Cc2ccc(C(=O)N3CCC4CCCCC4C3)cc2)cc1 (configuration not stated) | inactive
COc1ccc(C#Cc2ccc(C(=O)N3C[C@H]4C[C@@H]3CN4C(=O)OC(C)(C)C)cc2)cc1 | inactive
Cn1ccnc1C#Cc1ccc(C(=O)N2CCC(O)CC2)cc1 | inactive
O=C(c1ccc(C#Cc2c(C(F)(F)F)cccc2C(F)(F)F)cc1)N1CCC(O)CC1 | 54.9
COc1cccc(C#Cc2ccc(C(=O)N3CCC(O)CC3)cc2)c1 | inactive
O=C(c1ccc(C#CCN2N=NCc3ccccc32)cc1)N1CCC(O)CC1 | inactive
COc1ccc(C#Cc2ccc(C(=O)N(CCO)c3ccccc3)cc2)cc1 | inactive
CCC1(O)CCN(C(=O)c2ccc(C#Cc3ccc(OC)cc3)cc2)CC1 | 46.4
CCC(N)(C#Cc1ccc(C(=O)N2CCC(O)CC2)cc1)CC | inactive
CCN(CC)CC#Cc1ccc(C(=O)N2CCC(O)CC2)cc1 | inactive
O=C(c1ccc(C#CC2CC2)cc1)N1CCC(O)CC1 | inactive
COc1ccc(C#Cc2ccc(C(=O)NCCC3=CCCCC3)cc2)cc1 | inactive
COc1ccc(C#Cc2ccc(C(=O)N3CC(O)C3)cc2)cc1 | 76.2
COc1ccc(C#Cc2ccc(C(=O)N3CCCCC3CO)cc2)cc1 (configuration not stated) | 55.9
Cc1ccc(C#Cc2ccc(C(=O)N3CCC(O)CC3)cc2)cc1 | 33.9
COc1ccc(C#Cc2ccc(C(=O)NC3CCC3)cc2)cc1 | inactive
COc1ccc(C#Cc2ccc(C(=O)N3CCN(c4ccccc4OC)CC3)cc2)cc1 | inactive
COc1ccc(C#Cc2ccc(C(=O)NCC(C)O)cc2)cc1 (configuration not stated) | inactive
N#CCCCC#Cc1ccc(C(=O)N2CCC(O)CC2)cc1 | inactive
O=C(c1ccc(C#CC2CCCCC2)cc1)N1CCC(O)CC1 | 37
COc1ccc(C#Cc2ccc(C(=O)N3CCC(CO)C3)cc2)cc1 (configuration not stated) | 14.7
COCC(C)NC(=O)c1ccc(C#Cc2ccc(OC)cc2)cc1 (configuration not stated) | inactive
CN(C)CC#Cc1ccc(C(=O)N2CCC(O)CC2)cc1 | inactive
COc1ccc(C#Cc2ccc(C(=O)N[C@H](C)C3CC3)cc2)cc1 | 69

Compound | percent of glutamate max response
CCCC1(O)CCN(C(=O)c2ccc(C#Cc3ccc(OC)cc3)cc2)CC1 | inactive
O=C(c1ccc(C#Cc2cccc3ccccc23)cc1)N1CCC(O)CC1 | 32.7
COc1ccc(C#Cc2ccc(C(=O)N[C@H](C)C3CCCCC3)cc2)cc1 | inactive
COc1ccc(C#Cc2ccc(C(=O)N3CCN(C(C)C)CC3)cc2)cc1 | 1.26
CC(C)(C)c1ccc(C#Cc2ccc(C(=O)N3CCC(O)CC3)cc2)cc1 | inactive
O=C(c1ccc(C#Cc2ccc(Cl)cc2)cc1)N1CCC(O)CC1 | 51.6
COc1ccc(C#Cc2ccc(C(=O)N3CCC3)cc2)cc1 | 31.5
O=Cc1ccc(C#Cc2ccc(C(=O)N3CCC(O)CC3)cc2)cc1 | 21.8
CCC(C)(O)C#Cc1ccc(C(=O)N2CCC(O)CC2)cc1 (configuration not stated) | inactive
CN(C)c1ccc(C#Cc2ccc(C(=O)N3CCC(O)CC3)cc2)cc1 | inactive
CC(O)(C#Cc1ccc(C(=O)N2CCC(O)CC2)cc1)c1cccc(F)c1 (configuration not stated) | inactive
CCOC(=O)C#Cc1ccc(C(=O)N2CCC(O)CC2)cc1 | inactive
O=C(c1ccc(C#Cc2ccccc2F)cc1)N1CCC(O)CC1 | 22.4
O=C(c1ccc(C#CC2CCCC2)cc1)N1CCC(O)CC1 | inactive
N#Cc1ccc(C#Cc2ccc(C(=O)N3CCC(O)CC3)cc2)cc1 | 17.5
O=C(c1ccc(C#CCCCCO)cc1)N1CCC(O)CC1 | inactive
CC(C)CCC#Cc1ccc(C(=O)N2CCC(O)CC2)cc1 | 24.7
COc1ccc(C#Cc2ccc(C(=O)N3CCC(C)(O)CC3)cc2)cc1 | 5.42
O=C(c1ccc(C#CCOCC2CO2)cc1)N1CCC(O)CC1 (configuration not stated) | inactive
CC(C)CC#Cc1ccc(C(=O)N2CCC(O)CC2)cc1 | inactive
COc1ccc(C#Cc2ccc(C(=O)N3CCC[C@H](C(=O)O)C3)cc2)cc1 | 0.55
COc1ccc(C#Cc2ccc(C(=O)N3CCC(C(C)=O)(c4ccccc4)CC3)cc2)cc1 | inactive
COc1ccc(C#Cc2ccc(C(=O)N3CCN(c4ccccc4)CC3)cc2)cc1 | inactive
COc1ccc(C#Cc2ccc(C(=O)N3CCC(O)(c4ccc(Cl)c(C(F)(F)F)c4)CC3)cc2)cc1 | 117

Compound | percent of glutamate max response
O=C(c1ccc(C#CCCCN2C(=O)c3ccccc3C2=O)cc1)N1CCC(O)CC1 | inactive
O=C(c1ccc(C#CCCCCCl)cc1)N1CCC(O)CC1 | 47.8
COc1ccc(C#Cc2ccc(C(=O)NC(C)(C)C)cc2)cc1 | inactive
COc1ccc(C#Cc2ccc(C(=O)NC(C)C)cc2)cc1 | inactive
COc1ccc(C#Cc2ccc(C(=O)NCCO)cc2)cc1 | inactive
COc1ccc(C#Cc2ccc(C(=O)N[C@H]3CCCCNC3=O)cc2)cc1 | inactive
CCc1ccc(C#Cc2ccc(C(=O)N3CCC(O)CC3)cc2)cc1 | 62
O=C(c1ccc(C#Cc2ccc(-c3ccccc3)cc2)cc1)N1CCC(O)CC1 | inactive
CC(C)(C)NC(=O)CN1CCc2cc(C#Cc3ccccc3)ccc2C1=O | 51.4
CCOC1CCN(C(=O)c2ccc(C#Cc3ccc(OC)cc3)cc2)CC1 | inactive
COc1ccc(C#Cc2ccc(C(=O)N3CCOCC3)cc2)cc1 | 65.1
O=C(CN1CCc2cc(C#Cc3ccccc3)ccc2C1=O)N1CCC2CCCCC2C1 (configuration not stated) | 26.5 and 64.7
O=C(c1ccc(C#Cc2ccccc2)cc1)N1CCC(O)CC1 | 11.6
COc1ccc(C#Cc2ccc(C(=O)N3CCC(O)CC3)cc2)cc1 | 7.43
COc1ccc(C#Cc2cccc(C(=O)N3CCC(O)CC3)c2)cc1 | 13.9
CC(C)(C)C#Cc1ccc(C(=O)N2CCC(O)CC2)cc1 | inactive
COc1ccc(C#Cc2ccc(C(=O)NCc3ccc(C(C)(C)C)cc3)cc2)cc1 | inactive
Cc1ccccc1C#Cc1ccc(C(=O)N2CCC(O)CC2)cc1 | 10.8
CC(=O)OCC#Cc1ccc(C(=O)N2CCC(O)CC2)cc1 | inactive
COc1ccccc1C#Cc1ccc(C(=O)N2CCC(O)CC2)cc1 | inactive
O=C(c1ccc(C#Cc2ccncc2)cc1)N1CCC(O)CC1 | inactive
COc1ccc(C#Cc2ccc(C(=O)NCCCCO)cc2)cc1 | inactive
